Source: PubChem BioAssay
PRMT1 FP inh – PRMT1 methyltransferase inhibitors, primary screen, biochemical, fluorescence polarization. recombinant PRMT1, activity-based probe fluorescence polarization. inhibition, % at 2.79 µM. actives 1.3% (n = 370,000). AID 652257, 2013;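 active means inhibition above about 21% made by adding two undisclosed values, limit read from the data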
Target sequence (Q99873 whole entry, looked up): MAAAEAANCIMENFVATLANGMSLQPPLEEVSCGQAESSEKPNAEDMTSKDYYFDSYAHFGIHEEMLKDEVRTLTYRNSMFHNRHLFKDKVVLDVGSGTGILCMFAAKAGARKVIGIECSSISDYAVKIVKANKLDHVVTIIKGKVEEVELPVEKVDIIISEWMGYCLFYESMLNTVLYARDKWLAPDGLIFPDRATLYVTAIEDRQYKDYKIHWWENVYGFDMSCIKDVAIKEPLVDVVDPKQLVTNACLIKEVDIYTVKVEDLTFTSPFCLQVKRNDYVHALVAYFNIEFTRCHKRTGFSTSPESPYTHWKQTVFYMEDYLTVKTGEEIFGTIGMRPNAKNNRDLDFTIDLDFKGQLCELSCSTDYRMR
mABHD4 FP – ABHD4 inhibitors, primary screen, biochemical, fluorescence polarization, mouse; (Lyso)-N-acylphosphatidylethanolamine lipase (Mus musculus), Q8VD66; purified mABHD4, FP-Rh probe fluorescence polarization; inhibition, % at 8.92 µM; actives 0.54% (n = 370,000); AID 720543, 2013;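 active means inhibition exceeding the mean over every tested compound plus 3 SD, cut at about 30% in these data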;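 further: 0% = plate median of compound wells and 100% = S159A mutant with DMSO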
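Test system: mouse ABHD4 enzyme, wild type. Reagent: FP-Rh fluorescent activity-based probe, added after compound pre-incubation. Timing: pre-incubation 45 min, probe exposure 60 min, at 25 °C. Technique: FP readout, ex 525 nm / em 598 nm. Benchmarks: high control S159A mutant with DMSO, low control median of compound wells.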
rCAG RNA binder – binders of r(CAG) RNA repeats, primary screen, biochemical, fluorescence; actives 1.3% (n = 370,000); r(CAG) RNA repeat, TO-PRO-1 dye displacement fluorescence; inhibition, % at 3 µM; AID 651821, 2012;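 active means inhibition above the plate cutoff, the mean of all test compounds on that plate plus 3 SD, cut at about 35% in these data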;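 further: 0% = DMSO alone and 100% = 100 µM mitoxantrone as full dye displacement; higher means more dye released from RNA so lower well fluorescence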
HTRA1 inh – HTRA1 serine protease inhibitors, primary screen, biochemical, fluorescence polarization, HTS | Q92743 | actives 0.5% (n = 340,000) | recombinant HTRA1, FP-rhodamine activity-based probe | inhibition, % at 5.96 µM; in the data active means inhibition above about 36%;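 further: 0% = enzyme with DMSO and 100% = wells lacking enzyme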
DAGLB inhibitor – DAGLB lipase inhibitors, primary screen, biochemical, fluorescence, HTS | actives 0.059% (n = 340,000) | AID 504411, 2011 | inhibition, % at 5.17 µM | Diacylglycerol lipase-beta (Homo sapiens), Q8NCG7 | HEK293T DAGLB membrane lysate, EnzChek fluorogenic substrate; in the data active means inhibition above about 34%;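 further: 0% = enzyme with vehicle and 100% = wells lacking enzyme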
LEDGF integ inh – blockers of LEDGF/p75-dependent integrase strand transfer – biochemical, TR-FRET, high throughput, primary screen; TR-FRET IN-LEDGF/p75 DNA integration, Eu/Cy5; actives 0.64% (n = 370,000); inhibition, % at 3.7 µM; HIV-1 integrase (with human LEDGF/p75);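 active means inhibition above the screen-wide mean plus 3 SD, cut at about 13% in these data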;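 further: signal is the Cy5 over europium emission ratio at 671 and 618 nm; 0% = plate median of compound wells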
PRMT1 inh conf – PRMT1 methyltransferase inhibitors, confirmation, biochemical, fluorescence polarization, triplicate; recombinant His-PRMT1, activity-based probe fluorescence polarization; actives 42% (n = 3,300); shares compounds with PRMT1 FP inh; AID 687036, 2013; inhibition, % at 2.79 µM;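 active means mean inhibition across replicates above the hit cutoff derived for the earlier primary screen, cut at about 22% in these data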
Active calls of the source: *; / = not tested or not shown. This is a sample that favours compounds with a hit; in the whole collection about 3.2% have one here.

SMILES | PRMT1 FP inh | mABHD4 FP | rCAG RNA binder | HTRA1 inh | DAGLB inhibitor | LEDGF integ inh | PRMT1 inh conf
O=C(C1CCN(C2CC(=O)N(Cc3ccccc3)C2=O)CC1)N1CCCCCC1 (configuration not stated) | 57* | 2 | -7 | 8 | -3 | 1 | 2
Cc1ccc(CNC(=O)CC(C)S(=O)(=O)c2ccc3c(c2)NC(=O)CS3)o1 (configuration not stated) | 44* | 6 | 0 | -6 | -5 | 3 | 15
CC(C)OCCCN1C(=O)c2[nH]nc(-c3ccccc3O)c2C1c1cccc(Cl)c1 (configuration not stated) | 2 | -3 | 0 | -34 | 5 | 1 | /
COc1ccccc1-n1cc(C(=O)NCC(=O)N2CCN(Cc3ccccc3)CC2)c2ccccc2c1=O | -1 | -1 | 0 | 8 | -2 | 4 | /
CC(=O)Nc1ccc(S(=O)(=O)NCCN2CCOCC2)cc1 | 2 | 2 | 1 | -2 | -2 | -1 | /
N#C/C(=C/c1ccccc1OCc1ccc(F)cc1)c1ccc(C(=O)O)cc1 | 4 | -10 | 32 | -47 | 4 | 5 | /
CCCOc1cc(N(CC)CC)ccc1/C=C(/C#N)c1nc2ccc(C)cc2[nH]1 | -10 | 9 | -20 | 12 | -90 | 0 | /
Cc1ccc(/C=C2/NC(=O)N(c3ccccc3)C2=O)o1 | 60* | 8 | 6 | 2 | 3 | 0 | 30*
O=S(=O)(Nc1ccc(N=Nc2ccccc2)cc1)c1ccccc1 | -2 | -33 | 31 | -6 | 16 | 1 | /
COCCCn1c(C)nnc1SCC(=O)NCc1ccco1 | -1 | 6 | 1 | 2 | 1 | -1 | /
O=C(NC1=NCCS1)c1ccc(Cl)c(Cl)c1 | 0 | -5 | 1 | 4 | -4 | 3 | /
O=C(Nc1ccncc1)c1ccc(Cl)c(Cl)c1 | 28* | -8 | 0 | -5 | -3 | 3 | -5
CC(C)c1ccccc1NC(=O)CCc1nc2ccccc2s1 | 32* | 0 | 4 | 0 | 1 | 2 | 16
Cc1ccc(N(Cc2cc3ccc(C)cc3[nH]c2=O)C(=O)c2ccco2)cc1 | 1 | -2 | -2 | -5 | 2 | -3 | /
CCOC(=O)c1c(-c2ccc(C)o2)csc1NC(=O)CN1CCCCC1 | 43* | -2 | -3 | -24 | -28 | 0 | 9
Cn1ccnc1Sc1cc(NCCCO)c([N+](=O)[O-])c2nonc12 | 42* | 6 | -2 | 0 | 0 | -4 | 26*
O=C(NN=C1CCCCCC1)c1cc2ccccc2cc1O | -1 | 22 | 30 | 11 | -5 | 0 | /
CC(=O)c1ccc(S(=O)(=O)NCC(=O)NC(c2nc3ccccc3[nH]2)C(C)C)cc1 (configuration not stated) | 34* | -2 | 6 | -2 | -1 | 2 | 38*
O=C(CSc1cc(Cl)ccc1Cl)Nc1ccc(N2CCOCC2)cc1 | 14 | 14 | 0 | 8 | -20 | -3 | /
CNC(=O)c1ccc(OCc2ccccc2)c(OC)c1 | 0 | 2 | 0 | 3 | 1 | 0 | /
CCN1CCN(C(=S)c2ccc(O)cc2)CC1 | 81* | 2 | -4 | 5 | -1 | -5 | 52*
CCc1ccc(C(CC(=O)c2ccc(Cl)cc2)C(=O)O)cc1 (configuration not stated) | 1 | 5 | 22 | -3 | 5 | 3 | /
O=[N+]([O-])c1ccc(N2CCN(Cc3ccccc3)CC2)c2c1no[n+]2[O-] | 54* | -12 | 1 | 1 | 15 | 3 | 19
O=C1CC(N2CCSCC2)C(=O)N1c1ccccc1 (configuration not stated) | 10 | 3 | 2 | 9 | 1 | -4 | /
COc1ccccc1NC(CC(=O)c1ccccc1)C(=O)OCC(=O)c1ccc(C)c(C)c1 (configuration not stated) | 50* | -8 | 7 | -7 | -2 | 4 | 10
SMILES | PRMT1 FP inh | mABHD4 FP | rCAG RNA binder | HTRA1 inh | DAGLB inhibitor | LEDGF integ inh | PRMT1 inh conf
O=C1CC(NCc2ccc3c(c2)OCO3)C(=O)N1Cc1ccc2c(c1)OCO2 (configuration not stated) | 56* | 1 | -2 | -2 | 3 | -2 | 0
CS(=O)(=O)c1cc([N+](=O)[O-])c(Sc2nc3ccccc3[nH]2)c([N+](=O)[O-])c1 | 56* | 12 | 7 | -2 | 3 | 4 | 70*
CC(C)OCCCNC(=S)Nc1ccc(S(N)(=O)=O)cc1 | 40* | 1 | 0 | 2 | -1 | 5 | 58*
COc1ccc(C(=O)Nc2nc(C)c(C(C)=O)s2)cc1S(=O)(=O)N1CCOCC1 | 2 | -1 | 0 | 3 | -2 | 0 | /
O=C(COC(=O)Cc1cccs1)NCC(=O)Nc1ccc(F)cc1 | 1 | 0 | 5 | -1 | 1 | -4 | /
Cc1ccccc1OCC(=O)NCCS(=O)(=O)N1CCN(c2ccc(F)cc2)CC1 | -2 | -2 | -6 | 0 | 0 | 1 | /
NC(=O)c1ccccc1NCC(=O)c1ccc(F)cc1 | 34* | -8 | 3 | 5 | -1 | -5 | 3
Cc1cccc(NC2=C/C(=N/S(=O)(=O)c3cccs3)c3ccccc3C2=O)c1 | 1 | 13 | 1 | 9 | 9 | 2 | /
Cc1ccc2[nH]c3c(c2c1)CCC3=O | -1 | -7 | 2 | 4 | 4 | 1 | /
Cn1c(SCc2nnc(-c3ccccc3Br)o2)nc2sc3c(c2c1=O)CCC3 | 29* | -3 | 5 | -40 | -9 | -1 | 10
Cn1ncc2c(=S)nc(Cl)[nH]c21 | 31* | 2 | 3 | 3 | 0 | -5 | 6
CN=Cc1sc2ccccc2c1O | 52* | 1 | -3 | 4 | -1 | -6 | 27*
O=C1c2ccccc2C(=O)N1CCn1ccnc1 | -2 | 1 | 2 | 1 | 1 | 0 | /
COc1ccc(OC)c(-c2cc(C3CCN(c4cc(Cl)nc(N)n4)CC3)[nH]n2)c1 | 40* | -5 | 0 | -36 | 2 | 1 | -1
CCc1nc2ccc(C(=O)NCc3ccccc3OC)cn2c1N(CC)Cc1cccc(Br)c1 | 2 | -9 | 7 | / | / | -3 | /
CN(C)c1ccc(S(=O)(=O)NCC(=O)NCc2ccccc2)cc1[N+](=O)[O-] | 27* | 2 | 4 | 2 | 1 | -1 | 26*
Nc1ccc(Oc2ccc(F)cc2)nc1 | 26* | 18 | -10 | -4 | -1 | 2 | -3
